# Reference: publication PMC3698492 (Scientific Reports, 2013)
# Assays:
# 5-HT1B = target: T1, 5-HT1B (Drosophila melanogaster, UniProt P28286); assay: Calcium imaging of receptor expressed in HEK-293T cells; assay type: cell-based
# T1 sequence (P28286 1-617): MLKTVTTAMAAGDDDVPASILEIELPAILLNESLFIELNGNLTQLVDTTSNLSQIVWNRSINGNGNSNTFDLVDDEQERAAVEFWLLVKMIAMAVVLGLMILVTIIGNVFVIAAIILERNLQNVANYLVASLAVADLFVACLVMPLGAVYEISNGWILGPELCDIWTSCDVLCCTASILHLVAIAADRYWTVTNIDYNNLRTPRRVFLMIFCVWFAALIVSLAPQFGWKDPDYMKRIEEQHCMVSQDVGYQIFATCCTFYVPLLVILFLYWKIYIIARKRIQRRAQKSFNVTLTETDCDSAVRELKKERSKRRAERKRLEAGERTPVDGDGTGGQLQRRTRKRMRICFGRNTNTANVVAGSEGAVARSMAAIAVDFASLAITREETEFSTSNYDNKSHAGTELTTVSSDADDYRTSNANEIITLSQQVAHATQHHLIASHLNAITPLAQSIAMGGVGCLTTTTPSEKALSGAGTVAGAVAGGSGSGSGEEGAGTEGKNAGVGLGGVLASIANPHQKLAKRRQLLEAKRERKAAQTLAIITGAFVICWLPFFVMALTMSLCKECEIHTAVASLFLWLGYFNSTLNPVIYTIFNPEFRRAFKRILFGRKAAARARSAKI
# HEK-293T cells = assay: ATP control after metitepine treatment; assay type: cell-based; details: 100 μM metitepine; ATP activated all cells afterwards
# [1] = test system: Drosophila first instar larvae; assay: Liquid food feeding assay; assay type: in vivo, Drosophila melanogaster; details: for dose-response verification: 14 secondary screen hits chosen for dose-response curve
# 5-HT2A = target: T2, 5-HT2A (Drosophila melanogaster, UniProt Q9VN38); assay: Calcium imaging of receptor expressed in HEK-293T cells; assay type: cell-based; details: 100 μM metitepine; stated for all 5-HT receptors
# T2 sequence (Q9VN38 1-868): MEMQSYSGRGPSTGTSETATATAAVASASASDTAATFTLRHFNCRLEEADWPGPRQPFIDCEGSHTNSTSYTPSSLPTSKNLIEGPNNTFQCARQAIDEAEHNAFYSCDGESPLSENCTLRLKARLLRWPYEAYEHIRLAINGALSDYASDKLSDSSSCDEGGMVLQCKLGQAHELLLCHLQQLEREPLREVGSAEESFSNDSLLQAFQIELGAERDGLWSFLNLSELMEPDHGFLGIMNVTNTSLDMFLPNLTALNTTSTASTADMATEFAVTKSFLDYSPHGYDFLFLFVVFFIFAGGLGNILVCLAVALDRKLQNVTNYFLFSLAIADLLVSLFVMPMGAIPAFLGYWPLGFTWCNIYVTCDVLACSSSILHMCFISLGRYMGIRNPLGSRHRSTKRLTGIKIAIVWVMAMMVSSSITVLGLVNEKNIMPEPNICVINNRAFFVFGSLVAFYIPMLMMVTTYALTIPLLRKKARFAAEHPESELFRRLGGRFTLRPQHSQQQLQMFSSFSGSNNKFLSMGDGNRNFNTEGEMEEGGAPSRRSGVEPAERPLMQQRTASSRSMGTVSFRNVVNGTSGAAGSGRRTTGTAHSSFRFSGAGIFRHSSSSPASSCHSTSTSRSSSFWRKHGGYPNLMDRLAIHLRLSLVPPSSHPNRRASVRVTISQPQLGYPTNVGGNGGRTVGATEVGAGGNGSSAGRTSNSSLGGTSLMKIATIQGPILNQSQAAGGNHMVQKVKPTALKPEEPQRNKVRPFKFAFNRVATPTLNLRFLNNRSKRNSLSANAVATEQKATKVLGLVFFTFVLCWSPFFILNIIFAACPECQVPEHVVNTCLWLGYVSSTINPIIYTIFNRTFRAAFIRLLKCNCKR
# Drosophila larvae [2] = assay: Larval locomotion; assay type: in vivo, Drosophila melanogaster
# Drosophila larvae [3] = assay: Solid food feeding assay; assay type: in vivo, Drosophila melanogaster
# In short: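 Larvae aged 0–2 h were fed 17 h at 25°C and 70% humidity on cornmeal-agar-molasses food containing 0.05% bromophenol blue plus solvent or test compound. Individual larvae were imaged, and digestive-tract optical density was measured. Values were normalized to same-day solvent-treated larvae and reported as mean ± s.e.m.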
# 5-HT2B = target: T3, 5-HT2B (Drosophila melanogaster, UniProt Q8INQ6); assay: Calcium imaging of receptor expressed in HEK-293T cells; assay type: cell-based; details: 100 μM metitepine; stated for all 5-HT receptors
# T3 sequence (Q8INQ6 1-904): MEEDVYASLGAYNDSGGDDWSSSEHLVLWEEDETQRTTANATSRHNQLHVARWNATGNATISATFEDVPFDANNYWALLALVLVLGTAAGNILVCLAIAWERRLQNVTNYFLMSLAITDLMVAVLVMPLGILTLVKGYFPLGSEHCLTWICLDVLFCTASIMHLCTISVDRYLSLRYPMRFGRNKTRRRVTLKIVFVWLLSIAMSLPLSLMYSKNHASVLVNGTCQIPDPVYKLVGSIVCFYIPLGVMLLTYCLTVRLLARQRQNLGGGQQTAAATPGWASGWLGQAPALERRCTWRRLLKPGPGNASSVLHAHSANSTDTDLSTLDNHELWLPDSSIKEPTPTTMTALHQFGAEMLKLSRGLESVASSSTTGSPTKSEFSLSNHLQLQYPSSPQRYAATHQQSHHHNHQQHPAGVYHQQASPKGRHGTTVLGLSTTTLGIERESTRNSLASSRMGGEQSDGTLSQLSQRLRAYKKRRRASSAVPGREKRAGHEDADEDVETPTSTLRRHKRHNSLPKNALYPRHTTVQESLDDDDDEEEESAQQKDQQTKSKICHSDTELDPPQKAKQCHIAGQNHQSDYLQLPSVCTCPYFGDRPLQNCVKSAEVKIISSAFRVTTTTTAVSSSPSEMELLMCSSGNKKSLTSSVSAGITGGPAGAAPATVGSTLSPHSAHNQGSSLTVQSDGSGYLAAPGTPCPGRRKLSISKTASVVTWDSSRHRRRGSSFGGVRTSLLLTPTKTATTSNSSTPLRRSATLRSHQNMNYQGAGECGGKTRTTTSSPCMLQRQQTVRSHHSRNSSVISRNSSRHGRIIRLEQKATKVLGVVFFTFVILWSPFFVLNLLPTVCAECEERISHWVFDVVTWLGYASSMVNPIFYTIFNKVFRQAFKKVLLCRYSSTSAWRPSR
# C. elegans = details: different small molecule screen; cited from earlier work
# 5-HT7 = target: T4, 5-HT7 (Drosophila melanogaster, UniProt P20905); assay: Calcium imaging of receptor expressed in HEK-293T cells; assay type: cell-based; details: 100 μM metitepine; stated for all 5-HT receptors
# T4 sequence (P20905 1-564): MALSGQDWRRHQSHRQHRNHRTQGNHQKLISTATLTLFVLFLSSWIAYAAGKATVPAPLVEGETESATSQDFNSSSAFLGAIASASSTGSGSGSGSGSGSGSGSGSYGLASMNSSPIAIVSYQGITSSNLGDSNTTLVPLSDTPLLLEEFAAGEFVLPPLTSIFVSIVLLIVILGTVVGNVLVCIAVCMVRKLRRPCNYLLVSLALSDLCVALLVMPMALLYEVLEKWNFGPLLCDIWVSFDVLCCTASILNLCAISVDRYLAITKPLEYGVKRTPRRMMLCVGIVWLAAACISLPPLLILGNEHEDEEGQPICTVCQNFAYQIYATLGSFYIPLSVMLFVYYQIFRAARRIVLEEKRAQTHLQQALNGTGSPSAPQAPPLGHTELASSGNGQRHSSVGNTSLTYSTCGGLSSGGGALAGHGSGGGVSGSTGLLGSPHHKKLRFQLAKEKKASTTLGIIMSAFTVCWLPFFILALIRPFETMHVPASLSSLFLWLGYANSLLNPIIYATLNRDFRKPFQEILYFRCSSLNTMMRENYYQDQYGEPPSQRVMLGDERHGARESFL
# 5-HT1A = target: T5, 5-HT1A (Drosophila melanogaster, UniProt P28285); assay: as above; assay type: cell-based; details: 100 μM metitepine; stated for all 5-HT receptors
# T5 sequence (P28285 1-834): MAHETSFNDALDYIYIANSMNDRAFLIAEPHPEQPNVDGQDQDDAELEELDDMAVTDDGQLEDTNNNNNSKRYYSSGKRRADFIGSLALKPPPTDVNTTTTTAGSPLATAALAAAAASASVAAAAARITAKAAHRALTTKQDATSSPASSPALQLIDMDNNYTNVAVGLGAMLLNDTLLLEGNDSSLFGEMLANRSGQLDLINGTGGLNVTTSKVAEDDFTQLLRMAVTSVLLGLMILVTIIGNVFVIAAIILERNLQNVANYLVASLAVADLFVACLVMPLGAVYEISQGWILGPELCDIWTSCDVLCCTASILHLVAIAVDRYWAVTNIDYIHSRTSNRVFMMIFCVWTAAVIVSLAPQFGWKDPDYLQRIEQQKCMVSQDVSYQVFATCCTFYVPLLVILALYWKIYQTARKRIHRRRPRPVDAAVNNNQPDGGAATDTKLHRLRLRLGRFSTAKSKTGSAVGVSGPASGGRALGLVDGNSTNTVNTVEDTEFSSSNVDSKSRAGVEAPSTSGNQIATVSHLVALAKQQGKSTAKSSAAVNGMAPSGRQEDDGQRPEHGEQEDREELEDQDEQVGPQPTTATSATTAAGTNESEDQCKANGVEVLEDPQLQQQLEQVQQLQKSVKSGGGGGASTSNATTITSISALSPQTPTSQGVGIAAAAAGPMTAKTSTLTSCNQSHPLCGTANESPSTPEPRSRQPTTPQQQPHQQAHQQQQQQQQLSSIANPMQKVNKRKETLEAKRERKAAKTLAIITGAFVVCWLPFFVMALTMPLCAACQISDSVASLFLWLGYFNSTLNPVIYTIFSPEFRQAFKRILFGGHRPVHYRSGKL
Structure (SMILES),IC50 (5-HT1B),"responses to 5-HT in presence of drug (5-HT1B; 100 μM metitepine, stated for all 5-HT receptors)",cell survival after treatment (HEK-293T cells),food accumulation immediately after exposure ([1]; 0-h recovery),dose-response verification [1],anorectic effect 4 hours after treatment ([1]; 4 h recovery),"food intake 24 hours after treatment ([1]; 24 h recovery, rebound from drug-induced fasting)","threshold concentration for efficacy ([1]; liquid food with fluorescein, increasing effects at 50 and 100 μM)",duration of anorectic effect after treatment ([1]; recovery time course after metitepine treatment),responses to 5-HT in presence of drug (5-HT2A),"crawling speed (Drosophila larvae [2]; 100 μM in solid food, 17 hours, agar surface)","solid food accumulation in digestive tract (Drosophila larvae [3]; cornmeal-agar-molasses diet with bromophenol blue, 100 μM (Fig. 3a))","threshold efficacy dose (Drosophila larvae [3]; solid food with bromophenol blue, optical density of gut)",responses to 5-HT in presence of drug (5-HT2B),lifespan (C. elegans),responses to 5-HT in presence of drug (5-HT7),responses to 5-HT in presence of drug (5-HT1A),"larval locomotion (Drosophila larvae [2]; at concentrations as low as 10 μM, data not shown)","feeding in pilot screen ([1]; pilot screen, tested individually at 20 μg/ml, data not shown)"
CSc1ccc2c(c1)C(N1CCN(C)CC1)Cc1ccccc1S2 (centres unmarked) [Metitepine],58 µM,dramatically suppressed or completely abolished,did not kill the cells,reduced food accumulation,showed reliable dose-dependent responses,not evident,ate significantly more,10 µM,2 h,dramatically suppressed or completely abolished,crawled at the same speed as solvent treated controls,accumulated less solid food,50 µM,dramatically suppressed or completely abolished,extends lifespan,dramatically suppressed or completely abolished,dramatically suppressed or completely abolished,,
COC(=O)[C@H]1[C@H]2C[C@@H]3c4[nH]c5cc(OC)ccc5c4CCN3C[C@H]2C[C@@H](OC(=O)c2cc(OC)c(OC)c(OC)c2)[C@@H]1OC [Reserpine],,,,,showed reliable dose-dependent responses,,,,,,,,,,,,,dramatically reduced larval locomotion,
C[C@@H]1C[C@@H]([C@H](O)CC2CC(=O)NC(=O)C2)C(=O)[C@@H](C)C1 [cycloheximide],,,,,,,,,,,,,,,,,,,inhibited feeding
